Some of the results follow. Values without a mark were called inactive. Active and inactive are the calls of the source.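 Rule for the calls: active = percent inhibition of p97 ATPase above a set limit, the primary screen's mean plus 3 SD (cut at about 15% in these data); inactive = the rest.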
These compounds were tested against Transitional endoplasmic reticulum ATPase (Homo sapiens) (UniProt P55072) (assay: p97 ATPase inhibitors, retest, confirmation, biochemical (AID 1517;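 note: 0% = DMSO wells and 100% = wells lacking p97 protein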)). Conditions: recombinant p97 ATPase, Kinase-Glo ATP luminescence; at 8 µM; active compounds read high.
Sequence of Transitional endoplasmic reticulum ATPase (Homo sapiens) (P55072 whole entry, looked up): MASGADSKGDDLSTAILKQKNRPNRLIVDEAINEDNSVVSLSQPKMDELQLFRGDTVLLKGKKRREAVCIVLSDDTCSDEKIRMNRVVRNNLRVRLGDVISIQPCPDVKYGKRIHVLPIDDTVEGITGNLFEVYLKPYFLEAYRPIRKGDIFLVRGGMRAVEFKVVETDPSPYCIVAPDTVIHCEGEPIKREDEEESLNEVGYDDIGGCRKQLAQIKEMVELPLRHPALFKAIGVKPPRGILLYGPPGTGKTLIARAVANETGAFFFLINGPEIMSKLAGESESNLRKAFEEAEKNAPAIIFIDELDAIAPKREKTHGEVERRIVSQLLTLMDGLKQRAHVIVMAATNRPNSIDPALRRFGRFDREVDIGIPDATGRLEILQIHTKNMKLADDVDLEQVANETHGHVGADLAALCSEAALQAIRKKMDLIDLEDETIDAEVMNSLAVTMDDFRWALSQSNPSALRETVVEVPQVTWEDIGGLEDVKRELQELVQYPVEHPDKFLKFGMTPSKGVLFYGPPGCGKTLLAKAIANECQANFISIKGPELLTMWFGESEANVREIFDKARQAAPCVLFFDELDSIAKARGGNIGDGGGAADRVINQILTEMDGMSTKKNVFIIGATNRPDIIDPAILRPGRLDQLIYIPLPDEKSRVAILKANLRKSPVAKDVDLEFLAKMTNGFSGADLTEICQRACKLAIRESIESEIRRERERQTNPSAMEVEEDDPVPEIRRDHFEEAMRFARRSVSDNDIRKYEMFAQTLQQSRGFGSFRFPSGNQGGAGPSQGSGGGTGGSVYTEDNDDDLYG
Procedure, shortened: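 System: recombinant p97 / Medium: Tris/MgCl2/EDTA/DTT buffer, pH 8.0 / Incubation: 30 min compound–enzyme preincubation at 25 °C, then 3 h ATP reaction / Measured by: Kinase-Glo luciferase luminescence measuring remaining ATP / Read-out: % inhibition versus DMSO and no-enzyme controls / Replicates: triplicate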

Compound | inhibition
CCN(c1ccccc1)S(=O)(=O)c1ccc(N)cc1 | 1.51%
Cc1ccc2c(c1)NCC(C(=O)NC1CCC(C)CC1)O2 (stereo not drawn) | 4.67%
COc1ccc(Cl)cc1C(=O)NNC(=O)c1nc2nc(C)cc(C)n2n1 | 20.8% (active)
O=C(OCC1O[C@@H](OC(=O)c2cc(O)c(O)c(O)c2)[C@@H](OC(=O)c2cc(O)c(O)c(O)c2)[C@@H](OC(=O)c2cc(O)c(O)c(O)c2)[C@@H]1OC(=O)c1cc(O)c(O)c(O)c1)c1cc(O)c(O)c(O)c1 (stereo partly drawn) | 59.8% (active)
[O-][n+]1onc2c1CCc1[nH]c(-c3ccccc3)nc1-2 | 39.8% (active)
CC1CCCN(C(C(=O)Nc2ccc(C(C)C)cc2)c2ccc3c(c2)OCO3)C1 (stereo not drawn) | -0.84%
Cc1cc(C)c2cc(CN(Cc3nnnn3Cc3ccc(F)cc3)C3CCCC3)c(=O)[nH]c2c1 | 4.43%
N#CC1=C(N)Oc2[nH]c(=S)[nH]c(=O)c2C12C(=O)Nc1ccccc12 (stereo not drawn) | 25.8% (active)
Nc1ccc2nc3c(=O)[nH]c(=S)[nH]c3nc2c1 | 25.4% (active)
C=CCn1c(=S)[nH]c2scc(-c3ccco3)c2c1=O | 13.5%
COc1ccc(-c2[nH]ncc2/C=N/NC(=O)c2cc(Br)ccc2O)c(OC)c1 | 25.7% (active)
CCOc1c(Br)cc(/C=C2\C(=O)N(CCC#N)N=C2C)cc1OC | 6.06%
O=C(NNC(=S)Nc1ccccc1)c1cccc(S(=O)(=O)N2CCOCC2)c1 | 3.56%
CC(C(=O)O)n1cnc2sc3c(c2c1=O)CCCC3 (stereo not drawn) | 6.68%
COc1ccc(-c2cc(-c3ccc(N)cc3)nc(N)c2C#N)cc1OC | 19.8% (active)
N#Cc1c(N2CCCCC2)nc(N)c2c(N)nc(SCC(=O)O)cc12 | 46% (active)
CCN1C(=O)/C(=C2/Sc3ccccc3N2CCCS(=O)(=O)O)SC1=S | 4.27%

Compound | inhibition
Cc1no[n+]([O-])c1COc1ccccc1/C=C1\NC(=S)NC1=O | 39.9% (active)
O=C(/C=C/c1ccc(Cl)c([N+](=O)[O-])c1)c1ccc(O)cc1 | 10.9%
Cc1[nH][nH]c(=O)c1C(c1ccc(-c2ccc(Cl)cc2)o1)c1c(C)[nH][nH]c1=O | 9.11%
CCN(CC)CCNC(=O)CCCCCn1c(=O)[nH]c2cc(C(=O)OC)ccc2c1=O | 2.31%
Oc1c(Cl)cc(Cl)c(Cl)c1Cc1c(O)c(Cl)cc(Cl)c1Cl | 73.9% (active)
N=C1C(c2nc3ccccc3s2)=C(O)CN1NC(=O)c1ccc([N+](=O)[O-])cc1 | 37.1% (active)
C=CCn1c(N)c(C(=O)OCC(C)C)c2nc3ccccc3nc21 | 18.1% (active)
CCC(C)NC(=O)CSC1=Nc2ccccc2C2=NC(CCC(=O)NCc3ccco3)C(=O)N12 (stereo not drawn) | 4.93%
Oc1c(C=Nc2cccc3nsnc23)ccc2ccccc12 | 4.01%
COc1ccc2c(c1)C(=C(C#N)C#N)C(=O)N2CCc1ccccc1 | 19.5% (active)
Clc1ccc(C2=CSC3=Nc4cccc5cccc(c45)N23)cc1 | 2.9%
CCOC(=O)N1CCC(c2cc(=O)n(-c3ccccc3)[nH]2)CC1 | 7.34%
NC(N)=N/N=C/c1ccc(OCc2ccc(Cl)cc2Cl)cc1 | 37.7% (active)
CC(=O)N1CCc2cc(Br)cc(S(=O)(=O)CCC(=O)Nc3c(C)n(C)n(-c4ccccc4)c3=O)c21 | 2.71%
COc1ccccc1C1C(C#N)=C(N)Oc2c1c(-c1ccccc1)nn2-c1ccccc1 (stereo not drawn) | 1.04%
O=C(c1[nH]ncc1-c1ccc(Cl)cc1)C1CO1 (stereo not drawn) | 12.5%
